ChEMBL document CHEMBL3244394, “N7-Substituted 7-aminoactinomycin D analogues. Synthesis and biological properties” (J Med Chem, 1978)
≈ marks a conversion by molar mass, not a printed value. *1 amine or outer side, *2 acyl side, *3 side chain or, on linkers, in order; H or OH if unused. Where a SMILES comes first, the peptide text is derived from it. Bridges are numbered along the chain shown (N, C = ends). Roman numbers before positions name the chains, in order. [ ]: non-standard residue; d: D form. Actinocin(9to1) = Cc1c2oc3c(C)ccc(C(=O)[*:1])c3nc-2c(C(=O)[*:2])c(N)c1=O; NMeV = CN[C@H](C(=O)O)C(C)C; Sar = CNCC(=O)O

Columns and labels:
[1] = Cytotoxicity against human CCRF-CEM cells; format: cell-based; settings: read-out: ID50 (the source's name)
Outline: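 In vitro growth-inhibition assay on human lymphoblastic leukemia CCRF-CEM cells grown in suspension culture. The values are relative cytotoxicity.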

P388 [2] = experiment: Antitumor activity against mouse P388 cells allografted in BDF1 hybrid mouse assessed as increase of host life span at 150 ug/kg qd for 4 days; format: functional; settings: P388, 96 h
Outline: (§1)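 P388 leukemia, 10⁶ cells, implanted ip in male BDF₁ mice, seven per group. Compounds given in saline once daily on four successive days starting 1 day after implantation (qd 1-4).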

P388 [3] = experiment: Antitumor activity against mouse P388 cells allografted in BDF1 hybrid mouse assessed as increase of host life span at 800 ug/kg qd for 4 days; format: functional; settings: P388, 96 h; outline: as §1
P388 [4] = experiment: Antitumor activity against mouse P388 cells allografted in BDF1 hybrid mouse assessed as increase of host life span at 500 ug/kg qd for 4 days; format: functional; settings: P388, 96 h; outline: as §1
P388 [5] = experiment: Antitumor activity against mouse P388 cells allografted in BDF1 hybrid mouse assessed as increase of host life span at 225 ug/kg qd for 4 days; format: functional; settings: P388, 96 h; outline: as §1
P388 [6] = experiment: Antitumor activity against mouse P388 cells allografted in BDF1 hybrid mouse assessed as increase of host life span at 1500 ug/kg qd for 4 days; format: functional; settings: P388, 96 h; outline: as §1
P388 [7] = experiment: Antitumor activity against mouse P388 cells allografted in BDF1 hybrid mouse assessed as increase of host life span at 200 ug/kg qd for 4 days; format: functional; settings: P388, 96 h; outline: as §1
P388 [8] = experiment: Antitumor activity against mouse P388 cells allografted in BDF1 hybrid mouse assessed as increase of host life span at 450 ug/kg qd for 4 days; format: functional; settings: P388, 96 h; outline: as §1
P388 [9] = experiment: Antitumor activity against mouse P388 cells allografted in BDF1 hybrid mouse assessed as increase of host life span at 75 ug/kg qd for 4 days; format: functional; settings: P388, 96 h; outline: as §1

| Structure (SMILES) | CC50 [1] | further results |
| --- | --- | --- |
| Cc1c2oc3c(C)c(N)cc(C(=O)N[C@@H]4C(=O)N[C@H](C(C)C)C(=O)N5CCC[C@H]5C(=O)N(C)CC(=O)N(C)[C@@H](C(C)C)C(=O)O[C@@H]4C)c3nc-2c(C(=O)N[C@@H]2C(=O)N[C@H](C(C)C)C(=O)N3CCC[C@H]3C(=O)N(C)CC(=O)N(C)[C@@H](C(C)C)C(=O)O[C@@H]2C)c(N)c1=O | 0.085 µg/mL (≈ 0.0669 µM) | ILS at 0.15 mg/kg (P388 [2]): 164% |
| Cc1c2oc3c(C)c(NCc4ccccc4)cc(C(=O)N[C@@H]4C(=O)N[C@H](C(C)C)C(=O)N5CCC[C@H]5C(=O)N(C)CC(=O)N(C)[C@@H](C(C)C)C(=O)O[C@@H]4C)c3nc-2c(C(=O)N[C@@H]2C(=O)N[C@H](C(C)C)C(=O)N3CCC[C@H]3C(=O)N(C)CC(=O)N(C)[C@@H](C(C)C)C(=O)O[C@@H]2C)c(N)c1=O | 0.25 µg/mL (≈ 0.184 µM) | ILS at 0.8 mg/kg (P388 [3]): 108% |
| Cc1c2oc3c(C)c(NCc4ccc(Cl)c(Cl)c4)cc(C(=O)N[C@@H]4C(=O)N[C@H](C(C)C)C(=O)N5CCC[C@H]5C(=O)N(C)CC(=O)N(C)[C@@H](C(C)C)C(=O)O[C@@H]4C)c3nc-2c(C(=O)N[C@@H]2C(=O)N[C@H](C(C)C)C(=O)N3CCC[C@H]3C(=O)N(C)CC(=O)N(C)[C@@H](C(C)C)C(=O)O[C@@H]2C)c(N)c1=O | 0.22 µg/mL (≈ 0.154 µM) | ILS at 0.5 mg/kg (P388 [4]): 192% |
| Cc1c2oc3c(C)c(NCc4cccc(Oc5ccccc5)c4)cc(C(=O)N[C@@H]4C(=O)N[C@H](C(C)C)C(=O)N5CCC[C@H]5C(=O)N(C)CC(=O)N(C)[C@@H](C(C)C)C(=O)O[C@@H]4C)c3nc-2c(C(=O)N[C@@H]2C(=O)N[C@H](C(C)C)C(=O)N3CCC[C@H]3C(=O)N(C)CC(=O)N(C)[C@@H](C(C)C)C(=O)O[C@@H]2C)c(N)c1=O | 0.28 µg/mL (≈ 0.193 µM) | ILS at 0.225 mg/kg (P388 [5]): 130% |
| Cc1c2oc3c(C)c(NCc4ccc(C(=O)O)cc4)cc(C(=O)N[C@@H]4C(=O)N[C@H](C(C)C)C(=O)N5CCC[C@H]5C(=O)N(C)CC(=O)N(C)[C@@H](C(C)C)C(=O)O[C@@H]4C)c3nc-2c(C(=O)N[C@@H]2C(=O)N[C@H](C(C)C)C(=O)N3CCC[C@H]3C(=O)N(C)CC(=O)N(C)[C@@H](C(C)C)C(=O)O[C@@H]2C)c(N)c1=O | 0.26 µg/mL (≈ 0.185 µM) | ILS at 0.5 mg/kg (P388 [4]): 123% |
| CCCCCCCCNc1cc(C(=O)N[C@@H]2C(=O)N[C@H](C(C)C)C(=O)N3CCC[C@H]3C(=O)N(C)CC(=O)N(C)[C@@H](C(C)C)C(=O)O[C@@H]2C)c2nc3c(C(=O)N[C@@H]4C(=O)N[C@H](C(C)C)C(=O)N5CCC[C@H]5C(=O)N(C)CC(=O)N(C)[C@@H](C(C)C)C(=O)O[C@@H]4C)c(N)c(=O)c(C)c-3oc2c1C | 0.27 µg/mL (≈ 0.195 µM) | ILS at 1.5 mg/kg (P388 [6]): 73% |
| Cc1c2oc3c(C)c(NCc4ccco4)cc(C(=O)N[C@@H]4C(=O)N[C@H](C(C)C)C(=O)N5CCC[C@H]5C(=O)N(C)CC(=O)N(C)[C@@H](C(C)C)C(=O)O[C@@H]4C)c3nc-2c(C(=O)N[C@@H]2C(=O)N[C@H](C(C)C)C(=O)N3CCC[C@H]3C(=O)N(C)CC(=O)N(C)[C@@H](C(C)C)C(=O)O[C@@H]2C)c(N)c1=O | 0.26 µg/mL (≈ 0.193 µM) | ILS at 0.2 mg/kg (P388 [7]): 90% |
| Cc1c2oc3c(C)c(NCc4ccccn4)cc(C(=O)N[C@@H]4C(=O)N[C@H](C(C)C)C(=O)N5CCC[C@H]5C(=O)N(C)CC(=O)N(C)[C@@H](C(C)C)C(=O)O[C@@H]4C)c3nc-2c(C(=O)N[C@@H]2C(=O)N[C@H](C(C)C)C(=O)N3CCC[C@H]3C(=O)N(C)CC(=O)N(C)[C@@H](C(C)C)C(=O)O[C@@H]2C)c(N)c1=O | 0.26 µg/mL (≈ 0.191 µM) | ILS at 0.45 mg/kg (P388 [8]): 145% |
| Cc1c2oc3c(C)c(NCc4ccc(C(F)(F)F)cc4)cc(C(=O)N[C@@H]4C(=O)N[C@H](C(C)C)C(=O)N5CCC[C@H]5C(=O)N(C)CC(=O)N(C)[C@@H](C(C)C)C(=O)O[C@@H]4C)c3nc-2c(C(=O)N[C@@H]2C(=O)N[C@H](C(C)C)C(=O)N3CCC[C@H]3C(=O)N(C)CC(=O)N(C)[C@@H](C(C)C)C(=O)O[C@@H]2C)c(N)c1=O | 0.26 µg/mL (≈ 0.182 µM) | ILS at 0.5 mg/kg (P388 [4]): 100% |
| Cc1c2oc3c(C)c(NCc4ccc[nH]4)cc(C(=O)N[C@@H]4C(=O)N[C@H](C(C)C)C(=O)N5CCC[C@H]5C(=O)N(C)CC(=O)N(C)[C@@H](C(C)C)C(=O)O[C@@H]4C)c3nc-2c(C(=O)N[C@@H]2C(=O)N[C@H](C(C)C)C(=O)N3CCC[C@H]3C(=O)N(C)CC(=O)N(C)[C@@H](C(C)C)C(=O)O[C@@H]2C)c(N)c1=O | 0.26 µg/mL (≈ 0.193 µM) | ILS at 0.2 mg/kg (P388 [7]): 90% |
| Cc1c2oc3c(C)ccc(C(=O)N[C@@H]4C(=O)N[C@H](C(C)C)C(=O)N5CCC[C@H]5C(=O)N(C)CC(=O)N(C)[C@@H](C(C)C)C(=O)O[C@@H]4C)c3nc-2c(C(=O)N[C@@H]2C(=O)N[C@H](C(C)C)C(=O)N3CCC[C@H]3C(=O)N(C)CC(=O)N(C)[C@@H](C(C)C)C(=O)O[C@@H]2C)c(N)c1=O [DACTINOMYCIN] (I: T[dV]P[Sar][NMeV] / II: T[dV]P[Sar][NMeV]; ester I:1-I:C, II:1-II:C; linker I:N-II:N via Actinocin(9to1)) | 0.01 µg/mL (≈ 0.00797 µM) | ILS at 0.075 mg/kg (P388 [9]): 122% |
